The results in this text go back to ChEMBL document CHEMBL1268941, “Bromophenols as Candida albicans isocitrate lyase inhibitors” (Bioorg Med Chem Lett, 2010).

pIC50: −log10 of the molar value. ≈ marks a conversion by molar mass, not a printed value.

The subject of experiment [1] is Trichophyton rubrum. In words: Antimicrobial activity against Trichophyton rubrum IFO 9185 after 48 to 72 hrs by broth dilution method. Format: functional. In short, it runs like this:
(§1)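 For C. albicans, cells were grown 48 h at 28 °C in YPD broth (1% yeast extract, 2% peptone, 2% dextrose), centrifuged and washed twice in sterile distilled water. A. fumigatus, T. rubrum and T. mentagrophytes were grown on potato dextrose agar for 2 weeks at 28 °C. Compound stocks made in DMSO. Microtiter plates incubated 48–72 h at 28 °C. Read-out was the MIC.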
On the technique in general: Broth dilution looks for growth in wells or tubes with falling amounts of substance.

Experiment [2] deals with Aspergillus fumigatus. In words: Antimicrobial activity against Aspergillus fumigatus HIC 6094 after 48 to 72 hrs by broth dilution method. Format: functional. In a few lines: as §1
In experiment [3] the test system is Candida albicans. Briefly: Antimicrobial activity against Candida albicans ATCC 10231 after 48 to 72 hrs by broth dilution method. Format: functional. In a few lines: as §1
Experiment [4] relates to Trichophyton mentagrophytes. Briefly: Antimicrobial activity against Trichophyton mentagrophytes IFO 40996 after 48 to 72 hrs by broth dilution method. Format: functional. In short, it runs like this: as §1
For experiment [5], the system named is Salmonella typhimurium. In words: Antimicrobial activity against Salmonella Typhimurium ATCC 14028 after 24 hrs by broth dilution method. Format: functional, Salmonella enterica subsp. enterica serovar Typhimurium. Particulars: Salmonella enterica, ATCC 14028, 24 h. In a few lines: (§2)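 Test bacteria grown overnight at 37 °C in LB broth, centrifuged and washed twice in sterile distilled water. Compound stocks made in DMSO and diluted in broth. Each microtiter well received 10 µl of broth holding about 10⁵ cfu/ml of bacteria. Plates incubated 24 h at 37 °C. Read-out was the MIC.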

Experiment [6] deals with Proteus vulgaris. Briefly: Antimicrobial activity against Proteus vulgaris ATCC 3851 after 24 hrs by broth dilution method. The format is functional. As to conditions: ATCC 3851, 24 h. In short, it runs like this:
as §2

The subject of experiment [7] is Staphylococcus aureus. In words: Antimicrobial activity against Staphylococcus aureus ATCC 6538p after 24 hrs by broth dilution method. The format is functional. In a few lines: as §2
In experiment [8] the target is Isocitrate lyase (Candida albicans, UniProt Q9P8Q7). In words: Inhibition of Candida albicans ATCC 10231 isocitrate lyase.
Chain of Isocitrate lyase (Q9P8Q7 whole entry): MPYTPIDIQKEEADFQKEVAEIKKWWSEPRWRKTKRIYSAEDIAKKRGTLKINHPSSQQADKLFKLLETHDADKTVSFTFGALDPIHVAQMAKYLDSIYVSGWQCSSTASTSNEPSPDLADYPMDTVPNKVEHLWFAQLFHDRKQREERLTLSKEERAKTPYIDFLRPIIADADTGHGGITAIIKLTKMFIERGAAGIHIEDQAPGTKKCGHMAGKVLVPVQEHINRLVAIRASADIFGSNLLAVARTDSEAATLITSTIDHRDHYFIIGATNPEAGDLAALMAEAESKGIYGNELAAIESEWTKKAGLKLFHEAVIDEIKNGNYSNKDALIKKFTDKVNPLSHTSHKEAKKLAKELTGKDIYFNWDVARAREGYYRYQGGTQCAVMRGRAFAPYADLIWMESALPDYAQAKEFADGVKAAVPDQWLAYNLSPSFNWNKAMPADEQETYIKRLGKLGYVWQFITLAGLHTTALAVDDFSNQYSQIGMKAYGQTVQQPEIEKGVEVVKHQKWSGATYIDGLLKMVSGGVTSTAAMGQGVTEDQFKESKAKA
The subject of experiment [9] is Bacillus subtilis. In words: Antimicrobial activity against Bacillus subtilis ATCC 6633 after 24 hrs by broth dilution method. Format: functional. As to conditions: ATCC 6633, 24 h. In short, it runs like this:
as §2

For experiment [10], the system named is Micrococcus luteus. In words: Antimicrobial activity against Micrococcus luteus IFO 12708 after 24 hrs by broth dilution method. The format is functional. Particulars: IFO 12708, 24 h. In short, it runs like this:
as §2

Usually MIC stands for the least concentration at which growth counts as inhibited. A lower MIC goes with inhibition by little substance. With `C[C@@H]1[C@H](O)[C@@H](C)/C=C/C=C/C=C/C=C/C=C/C=C/C=C/[C@H](O[C@@H]2O[C@H](C)[C@@H](O)[C@H](N)[C@@H]2O)C[C@@H]2O[C@](O)(C[C@@H](O)C[C@@H](O)[C@H](O)CC[C@@H](O)C[C@@H](O)CC(=O)O[C@H]1C)C[C@H](O)[C@H]2C(=O)O` [AMPHOTERICIN B], the MIC was found to be 3.12 µg/mL (≈ 3.38 µM) in experiment [1], 3.12 µg/mL (≈ 3.38 µM) in experiment [2], 6.25 µg/mL (≈ 6.76 µM) in experiment [3] and 3.12 µg/mL (≈ 3.38 µM) in [4].
Broadly, the pIC50 is the IC50 on a negative log10 scale, so that one unit is a factor of ten. Low values mean a large IC50, high ones a small IC50. As for `Oc1cc(COCc2cc(O)c(O)c(Br)c2Br)c(Br)c(Br)c1O`, the MIC in [1], in [5], in [6], in experiment [7], in experiment [2] and in experiment [3] was above 100 µg/mL each time. Moreover, the MIC in experiment [4], in experiment [9] and in [10] was above 100 µg/mL throughout. Moreover, the pIC50 in [8] was 4.55.
For the molecule `O=C(c1cc(O)c(O)c(Br)c1)c1cc(O)c(O)c(Br)c1Br`, the MIC in experiment [1] was above 100 µg/mL; in [5] it was 100 µg/mL (≈ 207 µM); in experiment [6], 100 µg/mL (≈ 207 µM); in experiment [7], 100 µg/mL (≈ 207 µM); in [2], above 100 µg/mL; in experiment [3] it was 100 µg/mL (≈ 207 µM). The results for the MIC in [4], in experiment [9] and in experiment [10] were above 100 µg/mL, 50 µg/mL (≈ 104 µM) and 50 µg/mL (≈ 104 µM), respectively. In experiment [8], this molecule had a pIC50 of 5.58.
Take `Oc1ccc(COCc2ccc(O)c(O)c2)cc1O`: the minimum inhibitory concentration (MIC) in experiment [1], in experiment [5], in experiment [6], in experiment [7], in [2] and in [3] was above 100 µg/mL throughout. Moreover, the minimum inhibitory concentration (MIC) in experiment [4], in experiment [9] and in experiment [10] was above 100 µg/mL each time. Further, the pIC50 in experiment [8] is below 3.42.
On to `Oc1cc(Cc2cc(O)c(O)c(Br)c2Br)c(Br)c(Br)c1O`, for which the MIC in [1] came to 1.56 µg/mL (≈ 2.85 µM); in [5], 50 µg/mL (≈ 91.3 µM); in experiment [6], 50 µg/mL (≈ 91.3 µM); in experiment [7] it was 25 µg/mL (≈ 45.6 µM); in experiment [2], 0.78 µg/mL (≈ 1.42 µM); in experiment [3] it was 1.56 µg/mL (≈ 2.85 µM). For the same molecule, the MIC in experiment [4] is 1.56 µg/mL (≈ 2.85 µM); in experiment [9], 25 µg/mL (≈ 45.6 µM); in experiment [10], 25 µg/mL (≈ 45.6 µM). Further, the pIC50 in [8] is 4.73.
Consider `Oc1cc(Br)c(Cc2cc(O)c(O)cc2Br)cc1O`, for which the MIC in experiment [1] was above 100 µg/mL; in [5], 25 µg/mL (≈ 64.1 µM); in experiment [6], 25 µg/mL (≈ 64.1 µM); in [7], 25 µg/mL (≈ 64.1 µM); in experiment [2] it was above 100 µg/mL; in experiment [3], above 100 µg/mL. Further, the minimum inhibitory concentration (MIC) in experiment [4] came to 50 µg/mL (≈ 128 µM); in experiment [9], 25 µg/mL (≈ 64.1 µM); in experiment [10], 12.5 µg/mL (≈ 32 µM). The pIC50 in experiment [8] was 4.34.
Regarding `Oc1ccc(Oc2ccc(O)c(O)c2)cc1O`, the MIC in experiment [1] was above 100 µg/mL; in experiment [5] it was 100 µg/mL (≈ 427 µM); in experiment [6], above 100 µg/mL; in [7], 50 µg/mL (≈ 213 µM); in experiment [2] it was above 100 µg/mL; in experiment [3], above 100 µg/mL. Besides, the figures for the MIC in experiment [4], in experiment [9] and in experiment [10] were above 100 µg/mL, above 100 µg/mL and 100 µg/mL (≈ 427 µM), respectively. In [8], this molecule had a pIC50 below 4.00.
Regarding `Oc1ccc(CCc2ccc(O)c(O)c2)cc1O`, the MIC was above 100 µg/mL in [1]; 100 µg/mL (≈ 406 µM) in experiment [5]; 100 µg/mL (≈ 406 µM) in experiment [6]; 50 µg/mL (≈ 203 µM) in experiment [7]; above 100 µg/mL in experiment [2]; above 100 µg/mL in experiment [3]. For the same molecule, the MIC in experiment [4], in [9] and in experiment [10] was 100 µg/mL (≈ 406 µM) each time. The pIC50 in experiment [8] was 4.23.
Consider `O=C(c1cc(O)c(O)c(Br)c1)c1cc(O)c(O)c(Br)c1`, for which the MIC in [1], in experiment [5], in experiment [6], in experiment [7], in experiment [2] and in experiment [3] was above 100 µg/mL in each case. Besides, the MIC in [4] was above 100 µg/mL; in experiment [9], 100 µg/mL (≈ 248 µM); in experiment [10], 100 µg/mL (≈ 248 µM). Moreover, the pIC50 in [8] is 5.05.
With `Oc1cc(Br)c(CCc2cc(O)c(O)c(Br)c2Br)cc1O`, the MIC in experiment [1] was above 100 µg/mL; in experiment [5] it was 100 µg/mL (≈ 207 µM); in [6], 100 µg/mL (≈ 207 µM); in experiment [7] it was 100 µg/mL (≈ 207 µM); in experiment [2], above 100 µg/mL; in experiment [3], 100 µg/mL (≈ 207 µM). Moreover, the MIC was above 100 µg/mL in experiment [4], 50 µg/mL (≈ 104 µM) in experiment [9] and 100 µg/mL (≈ 207 µM) in experiment [10]. In experiment [8], the pIC50 is 4.83.
On to `Oc1ccc(Oc2cc(O)c(O)cc2Br)cc1O`, for which the MIC in [1] was above 100 µg/mL; in experiment [5] it was 100 µg/mL (≈ 319 µM); in experiment [6], above 100 µg/mL; in [7], 100 µg/mL (≈ 319 µM); in experiment [2], above 100 µg/mL; in experiment [3], above 100 µg/mL. For the same molecule, the MIC in experiment [4] is above 100 µg/mL; in [9] it was above 100 µg/mL; in experiment [10], 100 µg/mL (≈ 319 µM). Besides, in experiment [8], the pIC50 was 4.17.
For `Oc1cc(Br)c(COCc2cc(O)c(O)c(Br)c2Br)cc1O`, the MIC in experiment [1], in experiment [5], in experiment [6], in [7], in [2] and in experiment [3] was above 100 µg/mL each time. In addition, the MIC in experiment [4], in experiment [9] and in experiment [10] was above 100 µg/mL in each case. Moreover, the pIC50 in experiment [8] is 4.81.
`Oc1cc(Br)c(Oc2cc(O)c(O)cc2Br)cc1O`: the MIC in experiment [1] was above 100 µg/mL; in experiment [5], 100 µg/mL (≈ 255 µM); in experiment [6], 100 µg/mL (≈ 255 µM); in [7], 100 µg/mL (≈ 255 µM); in experiment [2], above 100 µg/mL; in experiment [3] it was above 100 µg/mL. Also, the MIC was above 100 µg/mL in experiment [4], 100 µg/mL (≈ 255 µM) in experiment [9] and 50 µg/mL (≈ 128 µM) in experiment [10]. In experiment [8], this molecule had a negative-log IC50 (pIC50) of 4.51.
Regarding `Oc1cc(Br)c(CCc2cc(O)c(O)cc2Br)cc1O`, the MIC in [1], in experiment [5], in [6], in experiment [7], in experiment [2] and in experiment [3] was 50 µg/mL (≈ 124 µM) in each case. In addition, the MIC stood at 100 µg/mL (≈ 247 µM) in experiment [4], 50 µg/mL (≈ 124 µM) in experiment [9] and 50 µg/mL (≈ 124 µM) in [10]. For the same molecule, the pIC50 in experiment [8] is 4.67.
Regarding `Oc1cc(Oc2cc(O)c(O)c(Br)c2Br)c(Br)c(Br)c1O`, the minimum inhibitory concentration (MIC) in experiment [1] was found to be 12.5 µg/mL (≈ 22.7 µM); in [5], 50 µg/mL (≈ 90.9 µM); in experiment [6], 25 µg/mL (≈ 45.5 µM); in experiment [7] it was 50 µg/mL (≈ 90.9 µM); in experiment [2], 25 µg/mL (≈ 45.5 µM); in experiment [3], 25 µg/mL (≈ 45.5 µM). Besides, the results for the MIC in experiment [4], in experiment [9] and in experiment [10] were 25 µg/mL (≈ 45.5 µM), 25 µg/mL (≈ 45.5 µM) and 50 µg/mL (≈ 90.9 µM), respectively. Also, the pIC50 in [8] is 4.93.
Regarding `CC1(C)S[C@@H]2[C@H](NC(=O)[C@H](N)c3ccccc3)C(=O)N2[C@H]1C(=O)O` [AMPICILLIN], the minimal inhibitory concentration (MIC) in experiment [5] is 1.56 µg/mL (≈ 4.46 µM); in experiment [6] it was 3.12 µg/mL (≈ 8.93 µM); in [7], 1.56 µg/mL (≈ 4.46 µM); in [9], 1.56 µg/mL (≈ 4.46 µM); in experiment [10] it was 3.12 µg/mL (≈ 8.93 µM).
As for `O=C(c1ccc(O)c(O)c1)c1ccc(O)c(O)c1`, the MIC in experiment [1], in experiment [5], in [6], in experiment [7], in experiment [2] and in experiment [3] was above 100 µg/mL each time. In addition, the MIC in [4], in [9] and in experiment [10] was above 100 µg/mL each time. The same molecule showed a negative logarithm of the IC50 (pIC50) in experiment [8] of 4.65.
